Assay results as given in ChEMBL document CHEMBL5260797, “N-(1-Benzyl-3,5-dimethyl-1H-pyrazol-4-yl)benzamides: Antiproliferative Activity and Effects on mTORC1 and Autophagy” (ACS Med Chem Lett, 2017).
Converted amounts (≈) assume the structure as drawn. The source made the active and inactive calls. The calls are words filed in the database; no cut-off is given here.

Assays:
[1] = system: MIA PaCa-2; experiment: Antiproliferative activity against human MIA PaCa-2 cells assessed as cell viability measured after 72 hrs by MTT assay; type: functional, cell-based; conditions: MIA PaCa-2, 72 h
Method in brief: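 MIA PaCa-2 pancreatic cancer cells; EC50 values determined in triplicate.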

[2] = Metabolic stability in mouse plasma assessed as parent compound remaining measured after 6 hrs by LC-MS/MS analysis; type: ADME, cell-free; conditions: read-out: Stability
[3] = Metabolic stability in human plasma assessed as parent compound remaining measured after 6 hrs by LC-MS/MS analysis; type: ADME, cell-free; conditions: read-out: Stability
[4] = Thermodynamic aqueous solubility of the compound at pH 7.4 measured after 48 hrs by UV-spectrometry method; type: physicochemical; conditions: read-out: Therm_solubility
[5] = Cytotoxicity against human ARPE-19 cells assessed as cell viability measured after 72 hrs by MTT assay; type: toxicity, cell-based
[6] = system: ARPE-19; experiment: Induction of autophagy in human ARPE-19 cells assessed as increase in LC3-2 conversion at 10 uM measured after 4 hrs by Western blot analysis; type: functional, cell-based
Method in brief: (§1)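 ARPE-19 cells treated 4 h in complete medium without starvation with increasing concentrations (10, 25, 50 μM) or DMSO. LC3 detected by Western blot; LC3-II/actin ratio expressed as fold increase over DMSO control, n = 3.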

[7] = system: ARPE-19; experiment: Induction of autophagy in human ARPE-19 cells assessed as increase in LC3-labeled punctae at 25 uM measured after 4 hrs by immunofluorescence analysis relative to control; type: functional, cell-based
Method in brief: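 ARPE-19 cells treated 4 h at 25 μM in complete medium without starvation, or with DMSO. LC3 punctae detected by immunofluorescence, with CD63 as late endosomal/lysosomal marker.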

[8] = system: ARPE-19; experiment: Induction of autophagy in human ARPE-19 cells assessed as fold increase in LC3 turnover at 50 uM measured after 4 hrs by Western blot analysis; type: functional
Method in brief: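 ARPE-19 human retinal pigment epithelial cells exposed 4 h to compound or DMSO in complete medium without starvation. LC3 conversion read by Western blot as LC3-II/actin ratio and expressed as fold increase over DMSO control, n = 3.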

[9] = system: ARPE-19; experiment: Induction of autophagy in human ARPE-19 cells assessed as increase in LC3-2 conversion at 25 to 50 uM measured after 4 hrs by Western blot analysis; type: functional, cell-based; conditions: dose 25-50 µM; method in brief: as §1
[10] = system: ARPE-19; experiment: Induction of autophagy in human ARPE-19 cells assessed as increase in LC3-2 conversion measured after 4 hrs by Western blot analysis; type: functional, cell-based; conditions: dose 25-50 µM; method in brief: as §1
[11] = system: ARPE-19; experiment: Reduction in autophagic flux in human ARPE-19 cells at 25 uM incubated for 4 hrs in complete medium in presence of bafilomycin; type: functional, cell-based
Method in brief: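 ARPE-19 cells in full medium with 100 nM bafilomycin plus compound or DMSO. Autophagic flux read as LC3-II by Western blot.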

[12] = molecular target: T1, mTORC1 (Homo sapiens) (UniProt P42345+Q8N122+Q9BVC4); experiment: Inhibition of mTORC1 in human ARPE19 cells at 10 to 50 uM measured after 4 hrs by Western blot analysis related to control; type: cell-based; conditions: ARPE-19, dose 10-50 µM
Method in brief: (§2)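 ARPE-19 cells treated 4 h without starvation with increasing concentrations or DMSO. Basal mTORC1 activity measured by Western blot as phosphorylated P70/total P70, with DMSO set to 100%.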

[13] = molecular target: T1, mTORC1 (Homo sapiens); experiment: Inhibition of mTORC1 in human ARPE19 cells measured after 4 hrs by Western blot analysis; type: cell-based; conditions: ARPE-19, dose 10-50 µM; method in brief: as §2
[14] = molecular target: T1, mTORC1 (Homo sapiens); experiment: Inhibition of mTORC1 in human ARPE19 cells assessed as decrease in P70/total P70 phosphorylation level at 10 uM measured after 4 hrs by Western blot analysis; type: cell-based; conditions: ARPE-19; method in brief: as §2
[15] = system: ARPE-19; experiment: Induction of autophagy in human ARPE-19 cells assessed as LC3 level at 25 uM measured after 4 hrs under starvation/refeed condition by immunofluorescence analysis; type: functional, cell-based
Method in brief: (§3)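 ARPE-19 cells starved 4 h in EBSS, then refed 1 h in complete medium containing 25 μM compound or DMSO. LC3 punctae imaged by immunofluorescence, with CD63 co-stain.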

[16] = system: ARPE-19; experiment: Induction of autophagy in human ARPE-19 cells assessed as LC3 accumulation at 25 to 50 uM measured after 4 hrs under refeed condition by immunofluorescence analysis; type: functional, cell-based; conditions: dose 25-50 µM
[17] = system: ARPE-19; experiment: Induction of autophagy in human ARPE-19 cells assessed fold increase in LC3 turnover at 10 uM pretreated measured after 1 hr under refeed condition by Westernblot analysis; type: functional
Method in brief: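 ARPE-19 cells pretreated 30 min with 10 μM compound or DMSO, starved 4 h in EBSS, then refed 1 h in complete medium with compound or DMSO. LC3-II/actin quantified by Western blot and expressed as fold increase over DMSO control, n = 3.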

[18] = system: ARPE-19; experiment: Induction of autophagy in human ARPE-19 cells assessed as appearance of LC3 non-uniformed shapes at 25 uM pretreated for 30 mins with cells followed by incubation for 4 hrs under starvation condition by immunofluorescence analysis; type: functional, cell-based; conditions: time 4.5 hrs
Method in brief: (§4)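 ARPE-19 cells starved 4 h in EBSS with 25 μM compound or DMSO. LC3-labeled structures imaged by immunofluorescence, with CD63 as late endosomal/lysosomal marker.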

[19] = system: ARPE-19; experiment: Induction of autophagy in human ARPE-19 cells assessed as LC3 enlarged structures at 25 uM pretreated for 30 mins with cells followed by incubation for 4 hrs under starvation condition by immunofluorescence analysis; type: functional, cell-based; conditions: time 4.5 hrs; method in brief: as §4
[20] = system: ARPE-19; experiment: Induction of autophagy in human ARPE-19 cells assessed as decrease in LC3-2/actin ratio at 10 uM pretreated for 30 mins with cells followed by incubation for 4 hrs under starvation condition by Western blot analysis; type: functional, cell-based; conditions: time 4.5 hrs
Method in brief: (§5)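 ARPE-19 cells pretreated 30 min at 10 μM (or DMSO). Then 4 h with compound in EBSS starvation medium, or in EBSS with 100 nM bafilomycin. LC3-II/actin quantified by Western blot as fold of DMSO control, n = 3.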

[21] = system: ARPE-19; experiment: Induction of autophagy in human ARPE-19 cells assessed as decrease in LC3-2/actin ratio at 10 uM pretreated for 30 mins with cells followed by incubation for 4 hrs under starvation condition in presence of bafilomycin by Western blot analysis; type: functional, cell-based; conditions: time 4.5 hrs; method in brief: as §5
[22] = Metabolic stability in mouse plasma assessed as parent compound remaining measured after 24 hrs by LC-MS/MS analysis; type: ADME, cell-free; conditions: read-out: Stability
[23] = Metabolic stability in human plasma assessed as parent compound remaining measured after 24 hrs by LC-MS/MS analysis; type: ADME, cell-free; conditions: read-out: Stability
[24] = molecular target: T1, mTORC1 (Homo sapiens); experiment: Inhibition of mTORC1 reactivation in human ARPE-19 cells assessed as reduction of 4E-BP1 phosphorylation at 10 uM preincubated for 4 hrs under starvation/refeed condition measured after 1 hr in complete medium by Western blot analysis; type: cell-based; conditions: time 5.0 hrs
Method in brief: (§6)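 ARPE-19 cells starved 4 h in EBSS, then refed 1 h in complete medium with 10 μM compound or DMSO. mTORC1 reactivation read by Western blot as phosphorylation of P70 and 4EBP1.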

[25] = molecular target: T1, mTORC1 (Homo sapiens); experiment: Inhibition of mTORC1 reactivation in human ARPE-19 cells assessed as reduction of P70 phosphorylation at 10 uM preincubated for 4 hrs under starvation/refeed condition measured after 1 hr in complete medium by Western blot analysis; type: cell-based; conditions: time 5.0 hrs; method in brief: as §6
[26] = system: ARPE-19; experiment: Induction of autophagy in human ARPE-19 cells assessed as appearance of abnormal punctae at 25 uM measured after 1 hr under starvation/refeed condition by immunofluorescence analysis; type: functional, cell-based; method in brief: as §3
[27] = molecular target: T1, mTORC1 (Homo sapiens); experiment: Inhibition of mTORC1 reactivation in human ARPE-19 cells at 25 to 50 uM preincubated for 4 hrs under starvation/refeed condition measured after 1 hr in complete medium by Western blot analysis; type: cell-based; conditions: dose 25-50 µM, time 5.0 hrs
[28] = system: ARPE-19; experiment: Inhibition of autophagy in human ARPE-19 cells assessed as fold decrease in LC3 turnover at 10 uM pretreated for 30 mins with cells followed by incubation for 4 hrs under starvation condition by Western blot analysis; conditions: time 4.5 hrs

T1 sequence (Q8N122 whole entry, looked up, other chains not shown): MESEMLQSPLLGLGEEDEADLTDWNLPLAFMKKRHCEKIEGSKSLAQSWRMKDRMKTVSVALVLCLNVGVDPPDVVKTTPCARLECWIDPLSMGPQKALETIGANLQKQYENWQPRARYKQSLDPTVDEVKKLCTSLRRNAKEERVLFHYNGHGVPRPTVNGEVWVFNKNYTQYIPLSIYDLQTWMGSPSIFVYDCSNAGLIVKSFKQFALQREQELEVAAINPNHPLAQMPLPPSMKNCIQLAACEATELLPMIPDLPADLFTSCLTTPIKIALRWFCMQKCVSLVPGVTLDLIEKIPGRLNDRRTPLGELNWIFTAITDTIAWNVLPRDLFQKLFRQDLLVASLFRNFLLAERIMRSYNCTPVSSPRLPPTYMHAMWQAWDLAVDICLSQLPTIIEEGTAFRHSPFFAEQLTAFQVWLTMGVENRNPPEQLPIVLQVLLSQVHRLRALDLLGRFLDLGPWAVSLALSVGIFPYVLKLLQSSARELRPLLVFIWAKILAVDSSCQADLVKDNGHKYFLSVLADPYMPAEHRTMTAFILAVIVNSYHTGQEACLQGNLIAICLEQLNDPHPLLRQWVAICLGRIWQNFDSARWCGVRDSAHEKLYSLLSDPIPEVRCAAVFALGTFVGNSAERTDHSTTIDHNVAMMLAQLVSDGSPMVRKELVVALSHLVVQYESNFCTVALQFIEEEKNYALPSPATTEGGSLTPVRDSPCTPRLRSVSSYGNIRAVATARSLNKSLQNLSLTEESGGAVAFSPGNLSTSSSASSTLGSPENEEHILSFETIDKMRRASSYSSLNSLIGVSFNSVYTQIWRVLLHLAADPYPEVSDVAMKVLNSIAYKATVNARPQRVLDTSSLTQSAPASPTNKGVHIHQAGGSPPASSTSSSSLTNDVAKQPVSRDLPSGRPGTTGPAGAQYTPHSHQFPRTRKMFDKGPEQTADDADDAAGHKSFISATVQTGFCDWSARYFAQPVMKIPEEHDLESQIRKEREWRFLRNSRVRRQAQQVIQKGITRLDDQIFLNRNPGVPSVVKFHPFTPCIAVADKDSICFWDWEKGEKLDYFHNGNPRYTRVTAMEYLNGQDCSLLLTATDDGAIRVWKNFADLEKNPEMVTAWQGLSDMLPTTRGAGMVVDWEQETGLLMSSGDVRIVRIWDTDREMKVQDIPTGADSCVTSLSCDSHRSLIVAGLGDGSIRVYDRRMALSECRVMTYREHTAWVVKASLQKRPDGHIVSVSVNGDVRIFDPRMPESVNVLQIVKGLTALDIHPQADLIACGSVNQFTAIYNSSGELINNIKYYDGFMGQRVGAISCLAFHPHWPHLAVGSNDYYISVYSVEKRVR
T1 sequence (Q9BVC4 whole entry, looked up, other chains not shown): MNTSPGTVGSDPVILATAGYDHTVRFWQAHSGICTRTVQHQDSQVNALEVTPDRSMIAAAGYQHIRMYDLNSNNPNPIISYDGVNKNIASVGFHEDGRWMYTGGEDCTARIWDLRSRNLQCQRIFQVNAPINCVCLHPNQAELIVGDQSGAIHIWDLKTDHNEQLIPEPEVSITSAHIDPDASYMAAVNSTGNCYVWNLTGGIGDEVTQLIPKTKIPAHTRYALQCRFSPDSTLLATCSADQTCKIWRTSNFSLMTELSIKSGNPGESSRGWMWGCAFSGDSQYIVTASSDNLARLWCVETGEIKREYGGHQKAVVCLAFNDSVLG

Q: Which EC50 [1] does the source give for `CNC(=O)c1cccc(Cn2nc(C)c(NC(=O)c3ccc(COc4cccc(OC)c4)cc3)c2C)c1` here?
A: The EC50 was 6.2 µM.

Q: With `Cc1nn(Cc2ccccc2)c(C)c1NC(=O)c1ccc(COc2ccccc2)cc1` as the compound, how does the EC50 [1] read?
A: The EC50 was 10 µM.

Q: For `CNC(=O)c1cccc(Cn2nc(C)c(NC(=O)c3ccc(COc4ccccc4)cc3)c2C)c1`, which EC50 [1] is on record?
A: Its EC50 is 6.2 µM.

Q: For `CCNC(=O)c1cccc(Cn2nc(C)c(NC(=O)c3ccc(COc4ccccc4)cc3)c2C)c1`, which EC50 [1] is on record?
A: Its EC50 is 11 µM.

Q: Which EC50 [1] does the source give for `CNC(=O)c1cccc(Cn2nc(C)c(NC(=O)c3ccc(COc4ccccc4C(F)(F)F)cc3)c2C)c1` here?
A: The EC50 was 10 µM.

Q: Which EC50 [1] does the source give for `CCN(CC)CCCC(C)Nc1ccnc2cc(Cl)ccc12` (centres undefined) [CHLOROQUINE] here?
A: Its EC50 is 14 µM.

Q: Which results are given for `CNC(=O)c1cccc(Cn2nc(C)c(NC(=O)c3ccc(COc4ccc(C(F)(F)F)cc4C)cc3)c2C)c1`?
A: EC50 [1]: 0.62 µM; remaining at 6 h [2]: 88%; remaining at 6 h [3]: 98%; solubility thermodynamic at 48 h [4]: 166 µM (≈ 91.4 µg/mL); EC50 at 72 h [5]: 7.1 µM; Activity [6]: Active; Activity [7]: Active; fold change (FC) [8]: 3.3; Activity [9]: Active; Activity [10]: Dose-Dependent Effect; Activity [11]: inactive; inhibition [12]: 78%; inhibition [13]: Dose-Dependent Effect; inhibition [14]: Active; Activity [15]: Active; Activity [16]: Active; fold change (FC) [17]: 1.7; Activity [18]: Active; Activity [19]: Active; Activity [20]: Active; Activity [21]: inactive; remaining at 24 h [22]: 93%; remaining at 24 h [23]: 100%; Activity [24]: Active; Activity [25]: Active; Activity [26]: Active; Activity [27]: Active; fold change (FC) [28]: 1.7
